ChEMBL document CHEMBL1140190, “Phenolic constituents of Amorpha fruticosa that inhibit NF-kappaB activation and related gene expression” (J Nat Prod, 2008)
pIC50: −log10 of the molar value. Activity calls are given as the source filed them. The calls are words filed in the database; no cut-off is given here.

Columns and labels:
MCF7 [1] = assay: Suppression of TNF-alpha-induced expression of iNOS in human MCF7 cells at 3 uM by Western blot analysis; assay type: functional, cell-based
Procedure, shortened: (§1)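 MCF-7 cells plated at 70% confluence and kept overnight at 37 °C. Compound (DMSO final 0.001%) added for 30 min, then TNF-α 20 ng mL-1 for 24 h. Total lysates run on 10% SDS-PAGE and blotted, primary antibody overnight at 4 °C, ECL detection, α-tubulin as loading control.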

[2] = Inhibition of TNF-alpha-induced NF-kappaB activation in human HeLa cells by SEAP reporter gene assay; assay type: cell-based
Procedure, shortened: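 HeLa cells transiently transfected with an 8×κB-SEAP reporter plasmid, seeded at 5 × 10^4 cells/well, 3 h at 37 °C. Compounds in DMSO (final 0.01%) with TNF-α 10 ng mL-1 for 24 h. Supernatant heat-treated 65 °C 10 min, substrate p-nitrophenyl phosphate, 37 °C 4 h, absorbance 405 nm. Means ± SD, three experiments.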

MCF7 [3] = assay: Induction of apoptosis in human MCF7 cells assessed as suppression of MMP9 by Western blot analysis; assay type: functional, cell-based
Procedure, shortened: (§2)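 MCF-7 cells plated at 70% confluence and incubated overnight at 37 °C. Pretreated 30 min with compounds in DMSO (final DMSO 0.001%), then stimulated with TNF-α (20 ng mL-1) for 24 h. Total lysates in NP-40 lysis buffer were resolved by 10% SDS-PAGE and immunoblotted with specific antibodies (1:1000, overnight, 4 °C). ECL detection with α-tubulin as loading control.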

MCF7 [4] = assay: Induction of apoptosis in human MCF7 cells assessed as down regulation of cIAP2 by Western blot analysis; assay type: functional, cell-based; procedure, shortened: as §2
MCF7 [5] = assay: Inhibition of TNF-alpha-induced NF-kappaB DNA binding activity in human MCF7 cells by electrophoretic shift mobility assay; assay type: cell-based
Procedure, shortened: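 MCF-7 cells at 70% confluence preincubated 30 min with compounds (DMSO final 0.001%), then TNF-α 20 ng mL-1 for 60 min. Nuclear extracts from hypotonic swelling and high-salt extraction, bound 20 min at room temperature to a 32P end-labeled NF-κB oligonucleotide. Excess unlabeled NF-κB and AP-1 oligonucleotides served as competitors.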

MCF7 [6] = assay: Blockade of TNF-alpha-induced COX2 induction in human MCF7 cells by Western blot analysis; assay type: functional, cell-based; procedure, shortened: as §2
MCF7 [7] = assay: Induction of apoptosis in human MCF7 cells assessed as down regulation of cIAP1 by Western blot analysis; assay type: functional, cell-based; procedure, shortened: as §2
[8] = Inhibition of LPS-induced NF-kappaB activation in mouse RAW264.7 cells by SEAP reporter gene assay; assay type: cell-based
Procedure, shortened: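 RAW264.7 cells transiently transfected with a plasmid carrying eight κB elements driving SEAP, seeded at 5 × 10^4 cells/well, 3 h at 37 °C. Compounds in DMSO (final 0.01%) plus LPS 1 µg mL-1 for 24 h. Supernatant heated 65 °C 10 min, then SEAP buffer and p-nitrophenyl phosphate, 37 °C 4 h, OD 405 nm. Means ± SD of three experiments.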

MCF7 [9] = assay: Suppression of TNF-alpha-induced expression of iNOS in human MCF7 cells at 10 uM by Western blot analysis; assay type: functional, cell-based; procedure, shortened: as §1

Row | Compound | Activity (MCF7 [1]) | pIC50 [2] | Activity (MCF7 [3]) | Activity (MCF7 [4]) | Activity (MCF7 [5]) | Activity (MCF7 [6]) | Activity (MCF7 [7]) | pIC50 [8] | Activity (MCF7 [9])
1 | COC1=CC(=O)[C@]2(C=C1OC)OC[C@H]1Oc3c4c(cc(O)c3C(=O)[C@H]12)OC(C)(C)C=C4 | Active | 5.67 | Active | Active | Dose-dependent effect | Active | Active | 5.12 | Active
2 | CC1=C(O)C(=O)C=C2C1=CC=C1[C@@]2(C)CC[C@@]2(C)[C@@H]3C[C@](C)(C(=O)O)CC[C@]3(C)CC[C@]12C [CELASTROL] | – | 6.82 | – | – | – | – | – | 6.52 | –
3 | COc1cc2c(cc1OC)[C@]1(O)C(=O)c3c(O)cc4c(c3O[C@@H]1CO2)C=CC(C)(C)O4 | – | 6.72 | – | – | – | – | – | 5.38 | –
4 | COC1=CC(=O)[C@]2(C=C1OC)OC[C@H]1Oc3c(ccc4c3C=CC(C)(C)O4)C(=O)[C@H]12 [AMORPHISPIRONONE] | – | 5.13 | – | – | – | – | – | 4.86 | –
5 | COc1cc2c(cc1OC)[C@@H]1C(=O)c3ccc4c(c3O[C@@H]1CO2)C=CC(C)(C)O4 [DEGUELIN] | – | 6.66 | – | – | – | – | – | 5.76 | –
6 | COc1c(C/C=C(\C)CCC=C(C)C)c(O)cc(CCc2ccccc2)c1C(=O)O | – | 5.95 | – | – | – | – | – | 5.61 | –
7 | CC(C)=CCC/C(C)=C/Cc1c(O)cc(CCc2ccccc2)c(C(=O)O)c1O | – | 5.81 | – | – | – | – | – | 5.50 | –
8 | CC(C)=CCC/C(C)=C/Cc1c(O)cc(/C=C/c2ccccc2)cc1O [AMORPHASTILBOL] | – | 6.59 | – | – | – | – | – | 6.17 | –
9 | COc1c(CC=C(C)C)c(O)cc(CCc2ccccc2)c1C(=O)O | – | 5.76 | – | – | – | – | – | 5.52 | –
10 | COc1cc(CCc2ccccc2)c(C(=O)O)c(O)c1CC=C(C)C [AMORFRUTIN A] | Active | 6.08 | – | – | Dose-dependent effect | – | – | 5.38 | Active
11 | COc1cc2c(cc1OC)[C@]1(O)C(=O)c3ccc4c(c3O[C@@H]1CO2)C=CC(C)(C)O4 [TEPHROSIN] | Active | 6.96 | Active | Active | Dose-dependent effect | Active | Active | 5.70 | Active
12 | CC(C)=CCC/C(C)=C/Cc1c(O)ccc(C(=O)/C=C/c2ccc(O)cc2)c1O [XANTHOANGELOL] | – | 5.99 | – | – | – | – | – | 5.74 | –
